Test results taken from ChEMBL document CHEMBL1287642, “Synthesis, antiviral activity and cytotoxicity evaluation of Schiff bases of some 2-phenyl quinazoline-4(3)H-ones” (Eur J Med Chem, 2010).
Values after ≈ are worked out from the molar mass of the structure shown. Active and inactive are the calls of the source. The rule behind the calls is not given here.

Tests used:
[1] = tested on: Feline infectious peritonitis virus; test: Antiviral activity against Feline coronavirus FIPV infected in cat CRFK cells assessed as protection against virus-induced cytopathogenicity after 2 days by MTS assay; assay type: functional, cell-based; settings: Alphacoronavirus 1, CRFK, 48 h
[2] = Selectivity index, ratio of minimum concentration required to cause microscopically detectable alteration in human HEL cells to EC50 for acyclovir-resistant TK deficient Herpes simplex virus-1 KOS; assay type: toxicity, cell-based; settings: read-out: Selectivity Index
Method in brief: (§1)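 Cytotoxicity was taken as the concentration causing a microscopically detectable change in normal cell morphology (Vero or HEL). […] The selectivity index is the first divided by the second.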

Human alphaherpesvirus 2 = test: Antiviral activity against Herpes simplex virus-2 G infected in human HEL cells assessed as protection against virus-induced cytopathogenicity after 2 days; assay type: functional, organism-based; settings: Human alphaherpesvirus 2, strain G, 48 h
Human alphaherpesvirus 1 [3] = test: Antiviral activity against Herpes simplex virus-1 KOS infected in human HEL cells assessed as protection against virus-induced cytopathogenicity after 2 days; assay type: functional, organism-based; settings: Human alphaherpesvirus 1, KOS, 48 h
[4] = Cytotoxicity against african green monkey Vero cells assessed as minimum concentration required to cause microscopically detectable alteration after 2 days; assay type: cell-based; settings: chlorocebus sabaeus, read-out: Activity
Influenza B virus [5] = test: Antiviral activity against influenza B virus infected in MDCK cells assessed as protection against virus-induced cytopathogenicity at 100 ug/ml after 2 days; assay type: functional, organism-based
Method in brief: (§2)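 Infected MDCK cells were treated. […] N.A. means not active at the highest concentration tested or at a subtoxic concentration.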

Coxsackievirus B4 [6] = test: Antiviral activity against Coxsackie virus B4 infected in human HeLa cells assessed as protection against virus-induced cytopathogenicity after 2 days; assay type: functional, organism-based; settings: Enterovirus B, 48 h
Felid alphaherpesvirus 1 = test: Antiviral activity against Feline herpes virus infected in cat CRFK cells assessed as protection against virus-induced cytopathogenicity after 2 days by MTS assay; assay type: functional, organism-based; settings: Felid alphaherpesvirus 1, CRFK, 48 h
[7] = tested on: Vesicular stomatitis virus; test: Antiviral activity against Vesicular stomatitis virus infected in human HEL cells assessed as protection against virus-induced cytopathogenicity after 2 days; assay type: functional, organism-based; settings: 48 h
[8] = Selectivity index, ratio of minimum concentration required to cause microscopically detectable alteration in human HEL cells to EC50 for Herpes simplex virus-1 KOS; assay type: toxicity, cell-based; settings: read-out: Selectivity Index; method in brief: as §1
Influenza A virus [9] = test: Antiviral activity against influenza A virus H1N1 infected in MDCK cells assessed as cell viability at 100 ug/ml after 2 days by MTS assay; assay type: functional, organism-based
Influenza A virus [10] = test: Antiviral activity against Influenza A virus H3N2 infected in MDCK cells assessed as protection against virus-induced cytopathogenicity at 100 ug/ml after 2 days; assay type: functional, organism-based; method in brief: as §2
[11] = tested on: Mammalian orthoreovirus 1; test: Antiviral activity against Reovirus-1 infected in african green monkey Vero cells assessed as protection against virus-induced cytopathogenicity after 2 days; assay type: functional, organism-based; settings: Mammalian orthoreovirus 1, Vero, 48 h
[12] = tested on: Vesicular stomatitis virus; test: Antiviral activity against Vesicular stomatitis virus infected in human HeLa cells assessed as protection against virus-induced cytopathogenicity after 2 days; assay type: functional, organism-based; settings: 48 h
Human respirovirus 3 = test: Antiviral activity against Para influenza-3 virus infected in african green monkey Vero cells assessed as protection against virus-induced cytopathogenicity after 2 days; assay type: functional, organism-based; settings: Human respirovirus 3, Vero, 48 h
[13] = Selectivity index, ratio of minimum concentration required to cause microscopically detectable alteration in human HEL cells to EC50 for Herpes simplex virus-2 G; assay type: toxicity, cell-based; settings: read-out: Selectivity Index; method in brief: as §1
Influenza A virus [14] = test: Antiviral activity against Influenza A virus H3N2 infected in MDCK cells assessed as cell viability at 100 ug/ml after 2 days by MTS assay; assay type: functional, organism-based
[15] = Selectivity index, ratio of minimum concentration required to cause microscopically detectable alteration in human HEL cells to EC50 for acyclovir-resistant TK deficient Vaccina virus; assay type: toxicity, cell-based; settings: read-out: Selectivity Index; method in brief: as §1
Sindbis virus [16] = test: Antiviral activity against Sindbis virus infected in african green monkey Vero cells assessed as protection against virus-induced cytopathogenicity after 2 days; assay type: functional, organism-based; settings: 48 h
[17] = Cytotoxicity against human HeLa cells assessed as minimum concentration required to cause microscopically detectable alteration after 2 days; assay type: cell-based; settings: read-out: Activity
[18] = Cytotoxicity against MDCK cells assessed as minimum concentration required to cause microscopically detectable alteration after 2 days; assay type: cell-based, Canis lupus familiaris; settings: dog, read-out: Activity
[19] = Cytotoxicity against cat CRFK cells by MTS assay; assay type: cell-based, Felis catus; settings: crfk
Method in brief: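 In uninfected CRFK cells, the 50% cytotoxic concentration was derived from cell viability measured by the colorimetric formazan-based MTS assay.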

MDCK = test: (§3) Cytotoxicity against MDCK cells by MTS assay; assay type: cell-based, Canis lupus familiaris; settings: dog, mdck
Method in brief: (§4)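 In Madin Darby canine kidney cells, the 50% cytotoxic concentration was derived from cell viability measured by the colorimetric formazan-based MTS assay.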

[20] = Cytotoxicity against human HEL cells assessed as minimum concentration required to cause microscopically detectable alteration after 2 days; assay type: cell-based; settings: read-out: Activity
[21] = tested on: Respiratory syncytial virus; test: Antiviral activity against Respiratory syncytial virus infected in human HeLa cells assessed as protection against virus-induced cytopathogenicity after 2 days; assay type: functional, organism-based; settings: 48 h
Human alphaherpesvirus 1 [22] = test: Antiviral activity against acyclovir-resistant TK deficient Herpes simplex virus-1 KOS infected in human HEL cells assessed as protection against virus-induced cytopathogenicity after 2 days; assay type: functional, organism-based; settings: Human alphaherpesvirus 1, KOS, 48 h
Influenza B virus [23] = test: Antiviral activity against influenza B virus infected in MDCK cells assessed as cell viability at 100 ug/ml after 2 days by MTS assay; assay type: functional, organism-based
Coxsackievirus B4 [24] = test: Antiviral activity against Coxsackie virus B4 infected in african green monkey Vero cells assessed as protection against virus-induced cytopathogenicity after 2 days; assay type: functional, organism-based; settings: Enterovirus B, 48 h
Punta Toro virus [25] = test: Antiviral activity against Punta Toro virus infected in african green monkey Vero cells assessed as protection against virus-induced cytopathogenicity after 2 days; assay type: functional, organism-based; settings: 48 h
Influenza A virus [26] = test: Antiviral activity against influenza A virus H1N1 infected in MDCK cells assessed as protection against virus-induced cytopathogenicity at 100 ug/ml after 2 days; assay type: functional, organism-based; method in brief: as §2
[27] = Selectivity index, ratio of minimum concentration required to cause microscopically detectable alteration in green monkey Vero cells to EC50 for sCoxsackie virus B4; assay type: toxicity, cell-based; settings: read-out: Selectivity Index; method in brief: as §1
[28] = Selectivity index, ratio of minimum concentration required to cause microscopically detectable alteration in green monkey Vero cells to EC50 for Sindbis virus; assay type: toxicity, cell-based; settings: read-out: Selectivity Index; method in brief: as §1
[29] = Selectivity index, ratio of minimum concentration required to cause microscopically detectable alteration in green monkey Vero cells to EC50 for Reovirus-1; assay type: toxicity, cell-based; settings: read-out: Selectivity Index; method in brief: as §1
Coxsackievirus B4 [30] = test: Antiviral activity against Coxsackie virus B4 infected in african green monkey Vero cells assessed as inhibition of viral replication; assay type: functional, organism-based
[31] = Selectivity index, ratio of minimum concentration required to cause microscopically detectable alteration in green monkey Vero cells to EC50 for Punta Toro virus; assay type: toxicity, cell-based; settings: read-out: Selectivity Index; method in brief: as §1
Punta Toro virus [32] = test: Antiviral activity against Punta Toro virus infected in african green monkey Vero cells assessed as inhibition of viral replication; assay type: functional, organism-based
[33] = tested on: Mammalian orthoreovirus 1; test: Antiviral activity against Reovirus-1 infected in african green monkey Vero cells assessed as inhibition of viral replication; assay type: functional, organism-based
Sindbis virus [34] = test: Antiviral activity against Sindbis virus infected in african green monkey Vero cells assessed as inhibition of viral replication; assay type: functional, organism-based
Influenza B virus [35] = test: Antiviral activity against influenza B virus infected in MDCK cells assessed as cell viability after 2 days by MTS assay; assay type: functional, organism-based
[36] = as §3; assay type: cell-based, Canis lupus familiaris; settings: dog, MDCK cells; method in brief: as §4
Influenza B virus [37] = test: Antiviral activity against influenza B virus infected in MDCK cells assessed as protection against virus-induced cytopathogenicity after 2 days; assay type: functional, organism-based; method in brief: as §2

SMILES	EC50 [1] [µg/mL]	EC50 (Human alphaherpesvirus 2) [µg/mL]	EC50 (Human alphaherpesvirus 1 [3]) [µg/mL]	MCC at 48 h [4] [µg/mL]	EC50 (Influenza B virus [5])	EC50 (Coxsackievirus B4 [6]) [µg/mL]	EC50 (Felid alphaherpesvirus 1) [µg/mL]	EC50 [7] [µg/mL]	EC50 (Influenza A virus [9])	EC50 (Influenza A virus [10])	EC50 [11] [µg/mL]	EC50 [12] [µg/mL]	EC50 (Human respirovirus 3) [µg/mL]	EC50 (Influenza A virus [14])	EC50 (Sindbis virus [16]) [µg/mL]	MCC at 48 h [17] [µg/mL]	MCC at 48 h [18] [µg/mL]	CC50 [19] [µg/mL]	CC50 (MDCK) [µg/mL]	MCC at 48 h [20] [µg/mL]	further results
COc1ccc(/C=N/n2c(-c3ccccc3)nc3ccccc3c2=O)cc1	> 4	8 (≈ 22.5 µM)	9 (≈ 25.3 µM)	100	Not Active	> 4	> 4	> 100	Not Active	Not Active	> 20	> 4	> 20	Not Active	> 20	20	20	13.7 (≈ 38.5 µM)	8.2 (≈ 23.1 µM)	> 100	selectivity ratio [2]: 11; selectivity ratio [8]: 11; selectivity ratio [13]: 13; selectivity ratio [15]: 11; EC50 [21]: > 4 µg/mL; EC50 (Human alphaherpesvirus 1 [22]): 9 µg/mL (≈ 25.3 µM); EC50 (Influenza B virus [23]): Not Active; EC50 (Coxsackievirus B4 [24]): > 20 µg/mL; EC50 (Punta Toro virus [25]): > 20 µg/mL; EC50 (Influenza A virus [26]): Not Active
O=c1c2ccccc2nc(-c2ccccc2)n1/N=C/c1ccccc1	> 0.8	9 (≈ 27.7 µM)	7 (≈ 21.5 µM)	20	Not Active	> 4	> 0.8	> 100	Not Active	Not Active	> 4	> 4	> 4	Not Active	> 4	20	20	3.7 (≈ 11.4 µM)	15 (≈ 46.1 µM)	> 100	selectivity ratio [2]: 11; selectivity ratio [8]: 14; selectivity ratio [13]: 11; selectivity ratio [15]: 11; EC50 [21]: > 4 µg/mL; EC50 (Human alphaherpesvirus 1 [22]): 9 µg/mL (≈ 27.7 µM); EC50 (Influenza B virus [23]): Not Active; EC50 (Coxsackievirus B4 [24]): > 4 µg/mL; EC50 (Punta Toro virus [25]): > 4 µg/mL; EC50 (Influenza A virus [26]): Not Active
O=c1c2ccccc2nc(-c2ccccc2)n1/N=C/c1ccccc1O	> 4	1 (≈ 2.93 µM)	1 (≈ 2.93 µM)	100	Not Active	> 0.8	> 4	15 (≈ 43.9 µM)	Not Active	Not Active	10 (≈ 29.3 µM)	> 0.8	> 20	Not Active	5 (≈ 14.6 µM)	4	≥ 0.8	11.2 (≈ 32.8 µM)	2.6 (≈ 7.62 µM)	100	selectivity ratio [2]: 100; selectivity ratio [27]: 10; selectivity ratio [28]: 20; selectivity ratio [29]: 10; inhibition (Coxsackievirus B4 [30]): Active; selectivity ratio [8]: 100; selectivity ratio [31]: 33; selectivity ratio [13]: 100; selectivity ratio [15]: 125; inhibition (Punta Toro virus [32]): Active; inhibition [33]: Active; inhibition (Sindbis virus [34]): Active; EC50 [21]: > 0.8 µg/mL; EC50 (Human alphaherpesvirus 1 [22]): 1 µg/mL (≈ 2.93 µM); EC50 (Influenza B virus [23]): Not Active; EC50 (Coxsackievirus B4 [24]): 10 µg/mL (≈ 29.3 µM); EC50 (Punta Toro virus [25]): 3 µg/mL (≈ 8.79 µM); EC50 (Influenza A virus [26]): Not Active
NC12CC3CC(CC(C3)C1)C2 [AMANTADINE]																	> 1000				EC50 (Influenza B virus [35]): Not Active; CC50 [36]: > 1000 µg/mL; EC50 (Influenza B virus [37]): Not Active
O=c1c2ccccc2nc(-c2ccccc2)n1/N=C/c1ccc(O)cc1	> 20	> 20	> 20	100	Not Active	> 20	> 20	> 20	Not Active	Not Active	> 20	> 20	> 20	Not Active	> 20	100	20	59.5 (≈ 174 µM)	10.2 (≈ 29.9 µM)	100	EC50 [21]: > 20 µg/mL; EC50 (Human alphaherpesvirus 1 [22]): > 20 µg/mL; EC50 (Influenza B virus [23]): Not Active; EC50 (Coxsackievirus B4 [24]): > 20 µg/mL; EC50 (Punta Toro virus [25]): > 20 µg/mL; EC50 (Influenza A virus [26]): Not Active
CC(N)C12CC3CC(CC(C3)C1)C2 (configuration not stated) [RIMANTADINE]																	1000		472 (≈ 2630 µM)		EC50 (Influenza B virus [35]): Not Active; EC50 (Influenza B virus [37]): Not Active
